Assay results reported in ChEMBL document CHEMBL5154895, “Mechanistic Studies and In Vivo Efficacy of an Oxadiazole-Containing Antibiotic” (J Med Chem, 2022).
In brackets after ≈: the same amount, converted by molar mass. Activity calls are given as the source filed them. The rule behind the calls is not given here.

How the values were obtained:
Staphylococcus aureus [1] = assay: Downregulation of DapE protein expression in Staphylococcus aureus assessed as log2 of fold change in protein level measured after 2 hrs by LC-MS/MS analysis relative to control; assay type: functional
Summary of the method: (§1)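 S. aureus ATCC 25923 at OD600 0.6 was treated with compound or DMSO for 2 h at 37 °C, normalised to OD600 1.1, and washed in PBS. Cells were pressure-lysed in 100 mM ammonium bicarbonate, then acetone-precipitated, reduced with DTT, alkylated with iodoacetamide, and digested with trypsin/Lys-C. Peptides were desalted and run on LC-MS/MS. Label-free quantitation used proteins present in all 3 samples, filtered at p<0.05 against DMSO.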

Staphylococcus aureus [2] = assay: Downregulation of IlvA protein expression in Staphylococcus aureus assessed as log2 of fold change in protein level measured after 2 hrs by LC-MS/MS analysis relative to control; assay type: functional; summary of the method: as §1
Listeria monocytogenes = assay: Antibacterial activity against Listeria monocytogenes ATCC 19111 assessed as inhibition of bacterial growth incubated for 18 to 20 hrs by broth microdilution method; assay type: functional; settings: time 18-20 hrs
Summary of the method: (§2)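 Broth microdilution with a 0.5 McFarland inoculum diluted in tryptic soy broth to about 5 × 10^5 CFU/mL. Serial compound dilutions incubated aerobically at 37° C for 18–20 hours. MIC read visually as the lowest concentration with no growth.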

Staphylococcus aureus [3] = assay: Upregulation of DefA protein expression in Staphylococcus aureus assessed as log2 of fold change in protein level measured after 2 hrs by LC-MS/MS analysis relative to control; assay type: functional
Summary of the method: (§3)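 S. aureus ATCC 25923 at OD600 0.6 exposed to compound or DMSO control for 2 h at 37°C, normalized to OD600 1.1 and PBS-washed. Cells were pressure-cycling lysed in 100 mM ammonium bicarbonate, and 50 μg protein was acetone-precipitated, reduced and alkylated, then Trypsin/Lys-C digested and C18-desalted. About 1 μg peptides went to LC-MS/MS. Label-free quantitation kept proteins present in all 3 samples, filtered at p <0.05.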

Staphylococcus aureus [4] = assay: Downregulation of hydrolase protein expression in Staphylococcus aureus measured after 2 hrs by LC-MS/MS analysis; assay type: functional; summary of the method: as §1
Staphylococcus aureus [5] = assay: Downregulation of site-specific integrase protein expression in Staphylococcus aureus measured after 2 hrs by LC-MS/MS analysis; assay type: functional; summary of the method: as §3
Staphylococcus aureus [6] = assay: Downregulation of LukS-PV protein expression in Staphylococcus aureus assessed as log2 of fold change in protein level measured after 2 hrs by LC-MS/MS analysis relative to control; assay type: functional; summary of the method: as §1
Staphylococcus aureus [7] = assay: Downregulation of glycero-phosphodiester phosphodiesterase protein expression in Staphylococcus aureus measured after 2 hrs by LC-MS/MS analysis; assay type: functional; summary of the method: as §1
Staphylococcus aureus [8] = assay: Upregulation of TraG protein expression in Staphylococcus aureus assessed as log2 of fold change in protein level measured after 2 hrs by LC-MS/MS analysis relative to control; assay type: functional; summary of the method: as §3
Staphylococcus aureus [9] = assay: Downregulation of EssB protein expression in Staphylococcus aureus assessed as log2 of fold change in protein level measured after 2 hrs by LC-MS/MS analysis relative to control; assay type: functional; summary of the method: as §1
Staphylococcus aureus [10] = assay: Upregulation of peptidase M23 protein expression in Staphylococcus aureus assessed as log2 of fold change in protein level measured after 2 hrs by LC-MS/MS analysis relative to control; assay type: functional; summary of the method: as §3
Streptococcus pyogenes = assay: Antibacterial activity against Streptococcus pyogenes MGAS 9882 assessed as inhibition of bacterial growth incubated for 18 to 20 hrs by broth microdilution method; assay type: functional; settings: time 18-20 hrs; summary of the method: as §2
Staphylococcus aureus [11] = assay: Downregulation of NarG protein expression in Staphylococcus aureus assessed as log2 of fold change in protein level measured after 2 hrs by LC-MS/MS analysis relative to control; assay type: functional; summary of the method: as §1
Staphylococcus aureus [12] = assay: Downregulation of type VII secretion protein EsaB protein expression in Staphylococcus aureus measured after 2 hrs by LC-MS/MS analysis; assay type: functional; summary of the method: as §3
Staphylococcus aureus [13] = assay: Downregulation of oxidoreductase protein expression in Staphylococcus aureus measured after 2 hrs by LC-MS/MS analysis; assay type: functional; summary of the method: as §3
Staphylococcus aureus [14] = assay: Downregulation of PgsA gene expression in Staphylococcus aureus ATCC 25923 assessed as reduction in […] at 0.25 ug/ml incubated for 2 hrs by RT-PCR analysis; assay type: functional; settings: dose 0.25 µg/ml
Summary of the method: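 S. aureus ATCC 25923 at OD600 0.6 was treated in triplicate with 0.25 μg/mL compound or DMSO for 2 h at 37 °C and pelleted. Total RNA was analysed by real-time RT-PCR with pgsA primers, normalised to 16S rRNA. Significance was tested by Student's t-test.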

Staphylococcus aureus [15] = assay: Downregulation of nitrite reductase (NAD(P)H) small subunit protein expression in Staphylococcus aureus measured after 2 hrs by LC-MS/MS analysis; assay type: functional; summary of the method: as §3
Staphylococcus aureus [16] = assay: Downregulation of DNA recombination protein RecF expression in Staphylococcus aureus measured after 2 hrs by LC-MS/MS analysis; assay type: functional; summary of the method: as §1
Staphylococcus aureus [17] = assay: Downregulation of sodium ABC transporter ATP-binding protein expression in Staphylococcus aureus measured after 2 hrs by LC-MS/MS analysis; assay type: functional; summary of the method: as §3
[18] = In vivo antibacterial activity against methicillin-resistant Staphylococcus aureus USA300 infected in Balb/c mouse model assessed as reduction in bacterial infection in skin wounds administered topically twice daily 2 days post infection and measured after 5 days post compound treatment by CFU counting; design: scale not given: the % may be the effect or the level left; settings: time 5 day
Staphylococcus aureus [19] = assay: Downregulation of CDP-diacylglycerol-glycerol-3-phosphate-3-phosphatidyltransferase protein expression in Staphylococcus aureus measured after 2 hrs by LC-MS/MS analysis; assay type: functional; summary of the method: as §1
Staphylococcus aureus [20] = assay: Downregulation of molybdenum ABC transporter ATP-binding protein expression in Staphylococcus aureus measured after 2 hrs by LC-MS/MS analysis; assay type: functional; summary of the method: as §3

Compound `CC1CC(C)CN(S(=O)(=O)c2ccc(C(=O)Nc3nnc(-c4ccc(C(F)(F)F)cc4)o3)cc2)C1` (configuration not stated) has a log2FC (Staphylococcus aureus [1]) of -3.3, a log2FC (Staphylococcus aureus [2]) of -2 and an MIC (Listeria monocytogenes) of 0.06 µg/mL (≈ 0.118 µM). For the same compound, the log2FC (Staphylococcus aureus [3]) was 2, the Activity (Staphylococcus aureus [4]) was “Active” and the Activity (Staphylococcus aureus [5]) was “Active”. For the same compound, the log2FC (Staphylococcus aureus [6]) was -3.7, the Activity (Staphylococcus aureus [7]) was “Active” and the log2FC (Staphylococcus aureus [8]) was 2. It also gave a log2FC (Staphylococcus aureus [9]) of -3.3, a log2FC (Staphylococcus aureus [10]) of 2 and an MIC (Streptococcus pyogenes) of 0.06 µg/mL (≈ 0.118 µM). For the same compound, the log2FC (Staphylococcus aureus [11]) was -2, the Activity (Staphylococcus aureus [12]) was “Active” and the Activity (Staphylococcus aureus [13]) was “Active”. The Activity (Staphylococcus aureus [14]) was “Active”, the Activity (Staphylococcus aureus [15]) was “Active” and the Activity (Staphylococcus aureus [16]) was “Active”. The Activity (Staphylococcus aureus [17]) was “Active”, the Activity [18] was 93.8% and the Activity (Staphylococcus aureus [19]) was “Active”. The Activity (Staphylococcus aureus [20]) was “Active”.
